Laboratory results from ChEMBL document CHEMBL1806356, “Synthesis, characterization and antimicrobial studies of some new pyrazole incorporated imidazole derivatives” (Eur J Med Chem, 2011).

Experiments:
Escherichia coli [1] = experiment: Antibacterial activity against Escherichia coli ATCC 25922 assessed as zone of inhibition at 1000 ug/ml after 24 hrs by agar diffusion method; assay type: functional; details: ATCC 25922, 24 h, read-out: IZ
How it was run: (§1)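 Well diffusion on Mueller-Hinton agar seeded with 24 h old bacterial cultures. Test compounds were dissolved in DMSO at 1 and 0.5 mg/mL and added to labeled wells. Plates were incubated 24 h at 37 °C. The inhibition zone around each well was measured in mm. Triplicate experiments, standard deviation calculated.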

Escherichia coli [2] = experiment: Antibacterial activity against Escherichia coli ATCC 25922 assessed as zone of inhibition at 500 ug/ml after 24 hrs by agar diffusion method; assay type: functional; details: ATCC 25922, 24 h, read-out: IZ; how it was run: as §1
Staphylococcus aureus [3] = experiment: Antibacterial activity against Staphylococcus aureus assessed as zone of inhibition at 1000 ug/ml after 24 hrs by agar diffusion method; assay type: functional; details: read-out: IZ; how it was run: as §1
Staphylococcus aureus [4] = experiment: Antibacterial activity against Staphylococcus aureus assessed as zone of inhibition at 500 ug/ml after 24 hrs by agar diffusion method; assay type: functional; details: read-out: IZ; how it was run: as §1
Bacillus subtilis [5] = experiment: Antibacterial activity against Bacillus subtilis assessed as zone of inhibition at 1000 ug/ml after 24 hrs by agar diffusion method; assay type: functional; details: read-out: IZ; how it was run: as §1
Bacillus subtilis [6] = experiment: Antibacterial activity against Bacillus subtilis assessed as zone of inhibition at 500 ug/ml after 24 hrs by agar diffusion method; assay type: functional; details: read-out: IZ; how it was run: as §1
Salmonella typhimurium [7] = experiment: Antibacterial activity against Salmonella Typhimurium assessed as zone of inhibition at 1000 ug/ml after 24 hrs by agar diffusion method; assay type: functional, Salmonella enterica subsp. enterica serovar Typhimurium; details: Salmonella enterica, read-out: IZ; how it was run: as §1
Salmonella typhimurium [8] = experiment: Antibacterial activity against Salmonella Typhimurium assessed as zone of inhibition at 500 ug/ml after 24 hrs by agar diffusion method; assay type: functional, Salmonella enterica subsp. enterica serovar Typhimurium; details: Salmonella enterica, read-out: IZ; how it was run: as §1
Clostridium perfringens [9] = experiment: Antibacterial activity against Clostridium perfringens assessed as zone of inhibition at 1000 ug/ml after 24 hrs by agar diffusion method; assay type: functional; details: read-out: IZ
How it was run: (§2)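 Well diffusion on Mueller-Hinton agar seeded with 24 h old cultures. Compounds dissolved in DMSO at 1 and 0.5 mg/mL and added to wells punched with a sterile cork borer, with a DMSO-only control. Plates incubated 24 h at 37 °C. Read-out was the inhibition zone in mm, run in triplicate, standard deviation calculated.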

Clostridium perfringens [10] = experiment: Antibacterial activity against Clostridium perfringens assessed as zone of inhibition at 500 ug/ml after 24 hrs by agar diffusion method; assay type: functional; details: read-out: IZ; how it was run: as §2
Pseudomonas aeruginosa [11] = experiment: Antibacterial activity against Pseudomonas aeruginosa ATCC 27853 assessed as zone of inhibition at 1000 ug/ml after 24 hrs by agar diffusion method; assay type: functional; details: ATCC 27853, 24 h, read-out: IZ; how it was run: as §1
Pseudomonas aeruginosa [12] = experiment: Antibacterial activity against Pseudomonas aeruginosa ATCC 27853 assessed as zone of inhibition at 500 ug/ml after 24 hrs by agar diffusion method; assay type: functional; details: ATCC 27853, 24 h, read-out: IZ; how it was run: as §1
Candida albicans [13] = experiment: Antifungal activity against Candida albicans at 1000 ug/ml after 72 hrs by agar diffusion method by agar diffusion method; assay type: functional; details: read-out: DIZ
How it was run: (§3)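 Fungal spores were suspended in normal saline (one loopful in 3 mL) and lawned on agar plates. Wells were punched with a sterile cork borer and loaded with test compound in DMSO at the different concentrations. A DMSO solvent control was included. Petri dishes were prepared in triplicate and held at 25 °C for 72 h.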

Candida albicans [14] = experiment: Antifungal activity against Candida albicans at 500 ug/ml after 72 hrs by agar diffusion method; assay type: functional; details: read-out: DIZ; how it was run: as §3
Nannizzia gypsea [15] = experiment: Antifungal activity against Microsporum gypseum at 1000 ug/ml after 72 hrs by agar diffusion method; assay type: functional; details: read-out: DIZ; how it was run: as §3
Nannizzia gypsea [16] = experiment: Antifungal activity against Microsporum gypseum at 500 ug/ml after 72 hrs by agar diffusion method; assay type: functional; details: read-out: DIZ; how it was run: as §3
Aspergillus flavus [17] = experiment: Antifungal activity against Aspergillus flavus at 1000 ug/ml after 72 hrs by agar diffusion method; assay type: functional; details: read-out: DIZ; how it was run: as §3
Aspergillus flavus [18] = experiment: Antifungal activity against Aspergillus flavus at 500 ug/ml after 72 hrs by agar diffusion method; assay type: functional; details: read-out: DIZ; how it was run: as §3
Aspergillus niger [19] = experiment: Antifungal activity against Aspergillus niger at 1000 ug/ml after 72 hrs by agar diffusion method; assay type: functional; details: read-out: DIZ; how it was run: as §3
Aspergillus niger [20] = experiment: Antifungal activity against Aspergillus niger at 500 ug/ml after 72 hrs by agar diffusion method; assay type: functional; details: read-out: DIZ; how it was run: as §3
Trichophyton rubrum [21] = experiment: Antifungal activity against Trichophyton rubrum at 1000 ug/ml after 72 hrs by agar diffusion method; assay type: functional; details: read-out: DIZ; how it was run: as §3
Trichophyton rubrum [22] = experiment: Antifungal activity against Trichophyton rubrum at 500 ug/ml after 72 hrs by agar diffusion method; assay type: functional; details: read-out: DIZ; how it was run: as §3

SMILES | zone of inhibition at 1000 µg/mL (Escherichia coli [1]) [mm] | zone of inhibition at 500 µg/mL (Escherichia coli [2]) [mm] | zone of inhibition at 1000 µg/mL (Staphylococcus aureus [3]) [mm] | zone of inhibition at 500 µg/mL (Staphylococcus aureus [4]) [mm] | zone of inhibition at 1000 µg/mL (Bacillus subtilis [5]) [mm] | zone of inhibition at 500 µg/mL (Bacillus subtilis [6]) [mm] | zone of inhibition at 1000 µg/mL (Salmonella typhimurium [7]) [mm] | zone of inhibition at 500 µg/mL (Salmonella typhimurium [8]) [mm] | zone of inhibition at 1000 µg/mL (Clostridium perfringens [9]) [mm] | zone of inhibition at 500 µg/mL (Clostridium perfringens [10]) [mm] | zone of inhibition at 1000 µg/mL (Pseudomonas aeruginosa [11]) [mm] | zone of inhibition at 500 µg/mL (Pseudomonas aeruginosa [12]) [mm] | zone of inhibition at 1000 µg/mL (Candida albicans [13]) [mm] | zone of inhibition at 500 µg/mL (Candida albicans [14]) [mm] | zone of inhibition at 1000 µg/mL (Nannizzia gypsea [15]) [mm] | zone of inhibition at 500 µg/mL (Nannizzia gypsea [16]) [mm] | zone of inhibition at 1000 µg/mL (Aspergillus flavus [17]) [mm] | zone of inhibition at 500 µg/mL (Aspergillus flavus [18]) [mm] | zone of inhibition at 1000 µg/mL (Aspergillus niger [19]) [mm] | zone of inhibition at 500 µg/mL (Aspergillus niger [20]) [mm] | other results
Cc1ccc(-c2n[nH]cc2-c2nc(-c3ccccc3)c(-c3ccccc3)[nH]2)cc1 | 14 | 8 | 7 | 6 | 8 | 7 | 6 | 5 | 6 | 5 | 6 | 4 | 10 | 9 | 3 | 2 | 10 | 9 | 10 | 9 | zone of inhibition at 1000 µg/mL (Trichophyton rubrum [21]): 12 mm; zone of inhibition at 500 µg/mL (Trichophyton rubrum [22]): 11 mm
Cc1ccc(-c2n[nH]cc2-c2nc(-c3ccc(Br)cc3)c(-c3ccc(Br)cc3)[nH]2)cc1 | 4 | 3 | 3 | 2 | 4 | 3 | 4 | 3 | 3 | 2 | 2 | 1 | 4 | 3 | 2 | 1 | 3 | 2 | 3 | 2 | zone of inhibition at 1000 µg/mL (Trichophyton rubrum [21]): 3 mm; zone of inhibition at 500 µg/mL (Trichophyton rubrum [22]): 2 mm
Clc1ccc(-c2n[nH]cc2-c2nc(-c3ccccc3)c(-c3ccccc3)[nH]2)c(Cl)c1 | 10 | 9 | 6 | 5 | 6 | 5 | 3 | 2 | 6 | 5 | 4 | 3 | 12 | 11 | 4 | 3 | 8 | 7 | 9 | 7 | zone of inhibition at 1000 µg/mL (Trichophyton rubrum [21]): 10 mm; zone of inhibition at 500 µg/mL (Trichophyton rubrum [22]): 8 mm
Clc1cc(-c2n[nH]cc2-c2nc(-c3ccc(Br)cc3)c(-c3ccc(Br)cc3)[nH]2)c(Cl)s1 | 4 | 3 | 3 | 2 | 2 | 1 | 2 | 1 | 5 | 4 | 4 | 3 | 6 | 5 | 3 | 2 | 4 | 3 | 4 | 3 | zone of inhibition at 1000 µg/mL (Trichophyton rubrum [21]): 6 mm; zone of inhibition at 500 µg/mL (Trichophyton rubrum [22]): 5 mm
Clc1cc(-c2n[nH]cc2-c2nc(-c3ccccc3)c(-c3ccccc3)[nH]2)c(Cl)s1 | 6 | 5 | 6 | 5 | 4 | 3 | 7 | 6 | 8 | 7 | 6 | 5 | 10 | 9 | 5 | 4 | 10 | 9 | 10 | 9 | zone of inhibition at 1000 µg/mL (Trichophyton rubrum [21]): 10 mm; zone of inhibition at 500 µg/mL (Trichophyton rubrum [22]): 9 mm
OC(Cn1cncn1)(Cn1cncn1)c1ccc(F)cc1F [FLUCONAZOLE] |  |  |  |  |  |  |  |  |  |  |  |  | 22 | 21 | 15 | 14 | 22 | 21 | 20 | 18 | zone of inhibition at 1000 µg/mL (Trichophyton rubrum [21]): 24 mm; zone of inhibition at 500 µg/mL (Trichophyton rubrum [22]): 22 mm
COC(=O)/C=C1/C(=O)NC(=S)N1/N=C/c1c[nH]nc1-c1cc(Cl)sc1Cl | 9 | 8 | 7 | 6 | 8 | 7 | 10 | 9 | 12 | 11 | 9 | 8 | 6 | 5 | 6 | 5 | 10 | 9 | 6 | 5 | zone of inhibition at 1000 µg/mL (Trichophyton rubrum [21]): 13 mm; zone of inhibition at 500 µg/mL (Trichophyton rubrum [22]): 12 mm
Clc1ccc(-c2n[nH]cc2-c2nc(-c3ccc(Br)cc3)c(-c3ccc(Br)cc3)[nH]2)c(Cl)c1 | 5 | 4 | 4 | 3 | 5 | 4 | 4 | 3 | 3 | 2 | 5 | 4 | 9 | 8 | 4 | 3 | 5 | 4 | 5 | 4 | zone of inhibition at 1000 µg/mL (Trichophyton rubrum [21]): 10 mm; zone of inhibition at 500 µg/mL (Trichophyton rubrum [22]): 9 mm
CN[C@@H]1[C@H](O[C@H]2[C@H](O[C@H]3[C@H](O)[C@@H](O)[C@H](N=C(N)N)[C@@H](O)[C@@H]3N=C(N)N)O[C@@H](C)[C@]2(O)C=O)O[C@@H](CO)[C@H](O)[C@H]1O [STREPTOMYCIN] | 16 | 10 | 15 | 10 | 21 | 11 | 18 | 17 | 17 | 16 | 13 | 9 |  |  |  |  |  |  |  |  | 
